# Screening results: PubChem BioAssay, Broad Institute
# Sampled rows, rich in hits. Any-hit rate of the full collection: about 2.3%.
# PDI inh – blocks human protein disulfide isomerase activity. PDI insulin aggregation turbidity, A650, 90 min. AID 588391. 0.052% of 350,000 active. P07237. inhibition, % at 10 µM;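 active = mean inhibition across replicates of 30% or more, whatever share of single replicates reach that level; inconclusive = mean inhibition below 30% while every single replicate reaches 30%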
# Target sequence (P07237 whole entry, looked up): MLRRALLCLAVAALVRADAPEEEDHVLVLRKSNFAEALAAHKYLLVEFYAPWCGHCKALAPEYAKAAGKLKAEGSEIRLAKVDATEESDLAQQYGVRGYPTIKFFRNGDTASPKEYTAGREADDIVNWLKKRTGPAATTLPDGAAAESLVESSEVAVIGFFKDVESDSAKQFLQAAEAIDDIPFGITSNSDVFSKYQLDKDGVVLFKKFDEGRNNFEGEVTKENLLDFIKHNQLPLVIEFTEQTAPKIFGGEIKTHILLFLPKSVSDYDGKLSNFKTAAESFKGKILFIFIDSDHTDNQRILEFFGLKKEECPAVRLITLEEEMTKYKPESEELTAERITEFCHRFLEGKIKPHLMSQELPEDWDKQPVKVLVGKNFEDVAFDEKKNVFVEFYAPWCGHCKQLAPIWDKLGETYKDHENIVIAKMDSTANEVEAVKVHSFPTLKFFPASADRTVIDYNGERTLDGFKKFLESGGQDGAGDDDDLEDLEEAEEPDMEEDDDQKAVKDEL
# Cneo AK release – Cryptococcus neoformans lysis via adenylate kinase release | C. neoformans lysis, adenylate kinase release luminescence, 4 h; normalised: neutral wells 0, clomiphene wells 100 | 0.2% of 360,000 active | lysis activity, % at 15 µM;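 active = mean lysis activity across replicates of at least 80%, whatever share of replicates individually reach that level; inactive = mean lysis activity below 80%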
#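 Material: C. neoformans cells; Schedule: 4 h static compound exposure, 37 °C, read 1 h post-reagent; Measured by: adenylate kinase release luminescence; Read-out: signal increase indicating cell lysis; Controls: Clomiphene as positive lysis control.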
# CFTR F508del cor – CFTR F508del correction in bronchial cells; CFBE cells, YFP halide quenching; stimulated with forskolin plus potentiator P3; % fluorescence drop versus neutral controls; activity (quench increase), % at 7.58 µM; 0.36% of 350,000 active; AID 720511;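 active = mean added fluorescence quench of at least 8% versus neutral control, with both replicates also reaching 8%; inconclusive = only one of the mean or replicate conditions met; inactive = mean below 8% and not both replicates reaching 8%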;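 note: cells transiently co-express mutant CFTR-F508del with the halide-sensitive YFP; corrector assay measuring rescue of mutant channel to the surface after 24 h compound exposure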
# Statin myotox sup – suppressors of simvastatin-induced myotoxicity in C2C12 myotubes | ATP luminescence, 48 h; scaled: DMSO 0, geranylgeraniol control 100 | rescue of ATP level, % at 7.49 µM | 0.78% of 330,000 active;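 active = mean ATP rescue above about 67%, or every replicate alone reaching that limit, limit read from the data, passing the limit was not always enough; inconclusive = no clear call, values can overlap the other calls; inactive = mean under the limit and some replicate under it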;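 note: myotubes were challenged with 10 µM simvastatin during compound exposure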
# DENV2 CPE rescue – inhibitors of DENV2 cytopathic effect; 1.7% of 350,000 active; DENV2-infected cells, cytopathic effect rescue, plate reader; CPE inhibition, % at 9.99 µM; in the data active = CPE inhibition above about 20%, passing the limit was not always enough; inconclusive = no clear call, values can overlap the other calls; tested in BHK-21 cells;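 note: 0% = median of neutral control wells and 100% = median of positive control wells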
# ERp5 inh – inhibitors of human ERp5; AID 651711; Q15084; ERp5 insulin aggregation, absorbance 650 nm, 90 min; inhibition, % at 9.99 µM; 0.05% of 350,000 active;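 active = mean replicate inhibition above about 25%, with every replicate also reaching it, limit read from the data, passing the limit was not always enough; inconclusive = only one of those two criteria met; inactive = neither criterion met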
# The depositor's hits bear a star; ? = inconclusive; / = no result shown.
SMILES,PDI inh,Cneo AK release,CFTR F508del cor,Statin myotox sup,DENV2 CPE rescue,ERp5 inh
O=[N+]([O-])c1ccc(F)cc1OCc1nc(-c2cccs2)no1,-2.0,/,0.1,/,-0.8,-6.3
O=C(c1cc2c(c(-c3cccc(Br)c3)n1)[C@H](CCO)NC2)N1CCCCC1,/,/,-3.2,/,34.5*,-0.2
COc1ccc(C[C@@H]2CCn3cc(nn3)COC[C@H](CC(C)C)NC2=O)cc1,/,1.0,/,/,2.7,-4.6
Cc1cc(/C=N/n2cnnc2)c(C)n1-c1ccc(Cl)cc1,-1.1,/,/,/,/,/
O=C(Nc1ccc([N+](=O)[O-])cc1)N1CCc2ccccc2C1,2.9,0.7,0.7,-16.6,23.4*,-3.1
CO[C@H]1CN(C)C(=O)c2cc(NS(C)(=O)=O)ccc2OC[C@H](C)N(S(C)(=O)=O)C[C@H]1C,/,-1.7,3.3,-14.8,-2.8,2.2
COCC(=O)N(C)C[C@H]1Oc2cc(C#CC(C)(C)O)ccc2S(=O)(=O)N([C@H](C)CO)C[C@@H]1C,/,-13.8,-3.2,-2.1,-1.9,7.2
O=S(=O)(Nc1nc2c(s1)CCCC2)c1ccc2ccccc2c1,-7.1,0.9,/,122.6*,/,/
Cn1cnc(CCNC(=O)C[C@H]2CC[C@H]3[C@@H](COC[C@H](O)CN3C(=O)Nc3ccc(F)cc3)O2)c1,/,-5.5,-0.2,-5.6,10.8,7.2
CCC(=O)Nc1ccc2c(c1)OC[C@@H](C)N(C(=O)c1ccccn1)C[C@@H](C)[C@H](OC)CN(C)C2=O,/,-2.6,/,14.6,25.8*,6.3
Cc1cn([C@H]2C[C@H](O)[C@@H](CNCc3ccc(C#CCCO)cc3)O2)c(=O)[nH]c1=O,8.6,0.9,1.1,-1.3,-3.7,1.5
CCS(=O)(=O)Nc1ccc2c(c1)C(=O)N(C)[C@H]1CC[C@H](CC(=O)Nc3ccccc3C)O[C@@H]1CO2,/,/,-1.0,/,?,6.2
COCCNC(=O)C[C@H]1CC[C@H]2[C@@H](COC[C@@H](O)CN2C(=O)Nc2ccccc2OC)O1,/,-0.6,-0.7,-16.8,-0.6,-1.0
CC(C)NC(=O)N[C@@H]1CC[C@H](CCNS(=O)(=O)Cc2ccccc2)O[C@@H]1CO,/,4.2,1.0,-1.0,7.6,5.3
CCCOc1ccc(C(=O)CCCC(=O)c2ccc(OCCC)cc2)cc1,-2.6,-0.4,8.3*,-7.3,1.1,5.3
COc1ccc(S(=O)(=O)N(C)C[C@H]2OCCCC[C@H](C)Oc3ccc(NC(=O)CCCN(C)C)cc3C(=O)N([C@H](C)CO)C[C@H]2C)cc1,/,49.2,-1.4,/,38.2*,-4.4
C[C@H]1CCCCO[C@H](CN(C)C(=O)c2ccccc2)[C@@H](C)CN([C@@H](C)CO)C(=O)c2cc(NC(=O)CCCN(C)C)ccc2O1,/,-4.0,1.9,-8.3,7.0,1.0
Brc1cccc(-c2nnc(SCc3nc4ccccc4[nH]3)o2)c1,-3.0,1.6,/,42.1,/,/
COc1ccc(-c2cnc3c(c2)C(=O)N([C@@H](C)CO)C[C@H](C)[C@@H](CN(C)Cc2ccccc2)O3)cc1,/,-4.2,1.7,35.3,47.8*,4.6
CCOc1ccc2c(c1)nc(SCC(=O)c1cccs1)n2C,-0.5,4.2,/,/,/,-14.8
COCC(=O)Nc1ccc2c(c1)OC[C@@H](C)N(C(=O)c1ccncc1)C[C@@H](C)[C@H](OC)CN(C)C2=O,/,-0.9,-1.5,2.1,32.4*,15.7
COc1ccc(NC(=O)CN2CCCC2)cc1,2.0,-1.5,1.3,3.8,-3.0,3.9
COc1ccc(OCC(O)CN2CCN(c3ccc(OC)cc3)CC2)cc1 (stereo not given),9.8,-2.5,1.0,8.1,6.4,-1.0
CCC(=O)Nc1ccc2c(c1)C(=O)N(C)C[C@H](OC)[C@H](C)CN(C(=O)CC)[C@H](C)CO2,/,-5.0,2.3,-12.4,-2.8,-4.0
C/C=C/c1ccc([C@@H]2[C@H](CO)N(C(=O)CC)[C@H]2CNC(=O)C2CC2)cc1,/,2.2,-0.1,10.2,1.0,0.9
SMILES,PDI inh,Cneo AK release,CFTR F508del cor,Statin myotox sup,DENV2 CPE rescue,ERp5 inh
C[C@@H]1CCCCO[C@@H](CN(C)C(=O)CCC(F)(F)F)[C@@H](C)CN([C@@H](C)CO)C(=O)c2cc(NC(=O)c3ccccc3)ccc2O1,/,-0.6,2.8,/,156.7*,-3.8
COC(CNC(=O)[C@H](Cc1ccccc1)N1Cc2ccccc2C1=O)OC,3.5,0.5,8.5*,-0.1,-7.6,2.5
CCCN1C[C@H](C)[C@@H](OC)CN(C)C(=O)c2ccc(NC(=O)c3ccccc3)cc2OC[C@@H]1C,/,/,2.6,/,23.2*,2.3
COc1ccc(-c2cn(CC[C@@H]3CC[C@H](NC(=O)Nc4ccc(F)cc4)[C@H](CO)O3)nn2)cc1,/,/,0.3,/,95.1*,5.1
CO[C@@H]1CN(C)C(=O)c2cc(NC(=O)C3CCOCC3)ccc2OC[C@H](C)N(Cc2nccs2)C[C@@H]1C,/,3.2,-0.6,2.3,1.5,2.0
CCOC(=O)[C@]12CCCC=C1N(CCc1ccc(OC)c(OC)c1)C(=O)[C@H](CC(=O)NCCCN1CCCC1=O)C2,/,/,0.8,/,-2.5,1.6
O=C(Nc1cccc(F)c1)N1CCCCN2[C@@H](CO)[C@H](c3ccc(C#Cc4ccccc4)cc3)[C@@H]2C1,/,-1.5,8.9*,/,0.0,-6.4
NC(=O)CC(NC(=O)c1ccccc1)c1ccc(NC2CCCCCCC2)c([N+](=O)[O-])c1 (stereo not given),-4.1,3.2,1.4,-8.7,-15.1,4.2
CC(C)(C)c1cc(C(F)(F)F)c(C#N)c(=O)[nH]1,-4.1,0.2,/,120.4*,/,/
Cc1ccc(S(=O)(=O)N(C)C[C@@H]2OCCCC[C@H](C)Oc3ccc(NS(=O)(=O)c4c(C)noc4C)cc3C(=O)N([C@@H](C)CO)C[C@@H]2C)cc1,/,-2.5,-3.2,/,81.3*,7.9
C[C@@H]1CN([C@@H](C)CO)C(=O)Cc2cc(NC(=O)CCN3CCOCC3)ccc2O[C@H]1CN(C)Cc1ccc(-c2ccccc2)cc1,/,/,-2.7,/,32.2*,1.5
C[C@@H]1CN([C@H](C)CO)C(=O)c2cccc(NC(=O)c3nc4ccccc4s3)c2O[C@H]1CN(C)C(=O)NC1CCCCC1,/,-0.9,1.2,55.9,45.2*,-1.2
Cc1ccc(S(=O)(=O)N2CC[C@@H]3[C@H]2c2cc(C#Cc4ccc(F)cc4)ccc2N[C@@H]3CO)cc1,/,4.0,1.0,7.3,29.0*,1.7
Cc1ccc(C2OC(=O)c3ccccc32)cc1 (stereo not given),16.7,-1.2,/,133.1*,/,/
COc1ccc(NC(=O)N(C)C[C@H]2Oc3ccc(NC(=O)CCN4CCOCC4)cc3C(=O)N([C@@H](C)CO)C[C@@H]2C)cc1,/,-3.2,0.2,12.6,-7.2,0.1
CC(C)NC(=O)N(C)C[C@@H]1Oc2ccc(NC(=O)c3ccncc3)cc2CC(=O)N([C@H](C)CO)C[C@H]1C,/,-0.4,3.9,-2.3,?,5.6
COc1cc(OC)cc(-c2nc(N)n[nH]2)c1,4.6,3.1,/,105.6*,/,/
CC(C)NC(=O)Nc1cccc2c1O[C@H](CN(C)S(=O)(=O)c1cccs1)[C@@H](C)CN([C@@H](C)CO)C2=O,/,/,-0.6,/,/,/
